Results published in ChEMBL document CHEMBL2163241, “Human neutrophil elastase phosphonic inhibitors with improved potency of action” (J Med Chem, 2012).

Key:
[1] = Solubility in 80% human plasma at […] incubated at 37 degC by HPLC; format: ADME, cell-free
[2] = Selectivity ratio of Kinact/Ki ratio for porcine pancreatic elastase to Kinact/Ki ratio for human leukocyte elastase
[3] = Solubility in pH 7.4 PBS buffer at […] incubated at 37 degC by HPLC; format: physicochemical
[4] = Half life in 80% human plasma at […] incubated at 37 degC by HPLC; format: ADME, cell-free
Procedure, shortened: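 DMSO stock (50 mM) added to freshly isolated pooled healthy-donor human plasma diluted to 80% with PBS pH 7.4, final 3 mg/mL or 0.1 mg/mL; incubated 37 °C; compound remaining monitored by HPLC over time to give half-life.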

[5] = Half life in pH 7.4 PBS buffer at […] incubated at 37 degC by HPLC; format: physicochemical
[6] = Inhibition of trypsin at 25 uM assessed as Kinact/Ki ratio incubated for 15 mins by spectrofluorometry
[7] = Inhibition of chymotrypsin at 25 uM assessed as Kinact/Ki ratio incubated for 15 mins by spectrofluorometry
[8] = molecular target: Pancreatic elastase (Sus scrofa) (UniProt P08419+P00772); experiment: Inhibition of porcine pancreatic elastase at 25 uM assessed as Kinact/Ki ratio incubated for 15 mins by spectrofluorometry; format: protein assay
[9] = molecular target: T1, Neutrophil elastase (Homo sapiens) (UniProt P08246); experiment: Inhibition of human leukocyte elastase at 25 uM assessed as Kinact/Ki ratio incubated for 15 mins by spectrofluorometry
T1 sequence (whole entry): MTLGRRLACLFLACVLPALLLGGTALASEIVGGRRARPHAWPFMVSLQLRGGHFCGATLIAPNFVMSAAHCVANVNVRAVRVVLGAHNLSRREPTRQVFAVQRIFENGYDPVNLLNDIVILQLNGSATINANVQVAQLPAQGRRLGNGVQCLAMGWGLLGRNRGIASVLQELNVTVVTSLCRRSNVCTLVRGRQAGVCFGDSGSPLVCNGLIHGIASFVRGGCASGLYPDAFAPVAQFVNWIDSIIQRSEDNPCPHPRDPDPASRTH

Homo sapiens [10] = species on record: Homo sapiens; experiment: Selectivity ratio of Kinact/Ki ratio for chymotrypsin to Kinact/Ki ratio for human leukocyte elastase
[11] = Chemical stability in pH 7.4 PBS buffer assessed as compound remaining at […] measured after 6 days at 37 degC by HPLC; format: physicochemical; settings: read-out: Stability
[12] = Drug degradation in pH 7.4 PBS buffer assessed as compound hydrolysis at […] measured after 48 hrs at 37 degC by HPLC; format: physicochemical; settings: read-out: Drug degradation
[13] = molecular target: T1, Neutrophil elastase (Homo sapiens); experiment: Irreversible inhibition of human leukocyte elastase assessed as recovery of enzyme activity using MeOSuc-AAPV-AFC substrate at 200 uM treated for 15 mins followed by dialysis measured up to 50 days by fluorescence assay; parameters: scale not given: the % may be the effect or the level left
Homo sapiens [14] = species on record: Homo sapiens; experiment: Selectivity ratio of Kinact/Ki ratio for human leukocyte elastase to Kinact/Ki ratio for chymotrypsin

| SMILES | solubility [1] [mM] | Ratio [2] | solubility [3] [mM] | half-life [4] [h] | half-life [5] [h] | Ratio [6] [M⁻¹ s⁻¹] | Ratio [7] [M⁻¹ s⁻¹] | Ratio [8] [M⁻¹ s⁻¹] | Ratio [9] [M⁻¹ s⁻¹] | Ratio (Homo sapiens [10]) | remaining at 144 h [11] [%] | degraded at 48 h [12] [%] | Activity [13] [%] | Ratio (Homo sapiens [14]) | inhibition [6] [%] |
| --- | --- | --- | --- | --- | --- | --- | --- | --- | --- | --- | --- | --- | --- | --- | --- |
| CSc1ccc(OP(=O)(Oc2ccc(SC)cc2)C(NC(=O)[C@@H]2CCCN2C(=O)[C@@H](NC(=O)OC(C)(C)C)C(C)C)C(C)C)cc1 (mixture of isomers) | 0.36 | 15 | 0.36 | 6.2 | 28 | < 50 | 900 | 14000 | 217000 | – | – | – | – | – | – |
| CCCCC(NC(=O)[C@@H]1CCCN1C(=O)[C@@H](NC(=O)OC(C)(C)C)C(C)C)P(=O)(Oc1ccc(SC)cc1)Oc1ccc(SC)cc1 (mixture of isomers) | – | – | – | – | – | < 50 | 4250 | 9700 | 8100 | 2 | – | – | – | – | – |
| CSc1ccc(OP(=O)(Oc2ccc(SC)cc2)C(NC(=O)[C@@H]2CCCN2C(=O)[C@@H](NC(=O)Cn2cc(C)c(=O)n(CC(=O)O)c2=O)C(C)C)C(C)C)cc1 (mixture of isomers) | 6.11 | 8.2 | 6.11 | 3.95 | 100 | 140 | 22900 | 118000 | 965000 | 42 | – | – | – | – | – |
| CSc1ccc(OP(=O)(Oc2ccc(SC)cc2)C(NC(=O)[C@@H]2CCCN2C(=O)[C@@H](NC(=O)COc2ccc(OCC(=O)O)cc2)C(C)C)C(C)C)cc1 (mixture of isomers) | 6.23 | 50.8 | 6.23 | 8 | 150 | < 50 | 4000 | 19100 | 970000 | 245 | > 50 | 16 | – | – | – |
| CSc1ccc(OP(=O)(Oc2ccc(SC)cc2)C(NC(=O)[C@@H]2CCCN2C(=O)[C@@H](NC(=O)Cn2ccc(=O)n(CC(=O)O)c2=O)C(C)C)C(C)C)cc1 (mixture of isomers) | 6.22 | – | 6.22 | 4.55 | 100 | 130 | 28300 | 140000 | 460000 | – | – | – | – | – | – |
| CSc1ccc(OP(=O)(Oc2ccc(SC)cc2)[C@@H](NC(=O)[C@@H]2CCCN2C(=O)[C@@H](NC(=O)COc2ccc(OCC(=O)O)cc2)C(C)C)C(C)C)cc1 | – | 60 | – | – | – | < 50 | 6450 | 39200 | 2.35e+06 | 365 | – | – | 15 | – | – |
| CSc1ccc(OP(=O)(Oc2ccc(SC)cc2)[C@@H](NC(=O)[C@@H]2CCCN2C(=O)[C@@H](NC(=O)Cn2ccc(=O)n(CC(=O)O)c2=O)C(C)C)C(C)C)cc1 | – | 3.5 | – | – | – | 235 | 40200 | 309000 | 1.08e+06 | 27 | – | – | – | – | – |
| CCCC(NC(=O)[C@@H]1CCCN1C(=O)[C@@H](NC(=O)OC(C)(C)C)C(C)C)P(=O)(Oc1ccc(SC)cc1)Oc1ccc(SC)cc1 (mixture of isomers) | – | – | – | – | – | 420 | 2800 | 54800 | 56200 | 20 | – | – | – | – | – |
| COC(=O)c1cccc(OP(=O)(Oc2cccc(C(=O)OC)c2)C(CC(C)C)NC(=O)[C@@H]2CCCN2C(=O)[C@@H](NC(=O)OC(C)(C)C)C(C)C)c1 (some centres not stated) | – | – | – | – | – | 2800 | 166000 | 76900 | 122000 | – | – | – | – | > 1.3 | – |
| CCCCC(NC(=O)[C@@H]1CCCN1C(=O)[C@@H](NC(=O)OC(C)(C)C)C(C)C)P(=O)(Oc1ccccc1)Oc1ccccc1 (mixture of isomers) | – | – | – | – | – | < 50 | 400 | 1700 | 650 | – | – | – | – | – | – |
| CC(C)CC(NC(=O)[C@@H]1CCCN1C(=O)[C@@H](NC(=O)OC(C)(C)C)C(C)C)P(=O)(Oc1ccccc1)Oc1ccccc1 (mixture of isomers) | – | – | – | – | – | < 50 | 1900 | 1300 | 325 | – | – | – | – | – | – |
| COc1ccc(OP(=O)(Oc2ccc(OC)cc2)C(CC(C)C)NC(=O)[C@@H]2CCCN2C(=O)[C@@H](NC(=O)OC(C)(C)C)C(C)C)cc1 (mixture of isomers) | – | – | – | – | – | < 50 | 1700 | 960 | 270 | – | – | – | – | – | – |
| COc1ccc(C(=O)N[C@H](C(=O)N2CCC[C@H]2C(=O)NC(C(C)C)P(=O)(Oc2ccc(SC)cc2)Oc2ccc(SC)cc2)C(C)C)cc1 (mixture of isomers) | 0.17 | – | 0.17 | 3.8 | 26 | < 50 | < 50 | 4700 | 304000 | – | – | – | – | – | – |
| CCC(NC(=O)[C@@H]1CCCN1C(=O)[C@@H](NC(=O)OC(C)(C)C)C(C)C)P(=O)(Oc1ccccc1)Oc1ccccc1 (mixture of isomers) | – | – | – | – | – | < 50 | < 50 | 12700 | 7100 | – | – | – | – | – | – |
| CCC(NC(=O)[C@@H]1CCCN1C(=O)[C@@H](NC(=O)OC(C)(C)C)C(C)C)P(=O)(Oc1ccc(SC)cc1)Oc1ccc(SC)cc1 (mixture of isomers) | – | – | – | – | – | 460 | 365 | 60100 | 165000 | – | – | – | – | – | – |
| COc1ccc(C(=O)N[C@H](C(=O)N2CCC[C@H]2C(=O)N[C@@H](C(C)C)P(=O)(Oc2ccc(SC)cc2)Oc2ccc(SC)cc2)C(C)C)cc1 | – | – | – | – | – | < 50 | 100 | 6700 | 540000 | – | – | – | – | – | – |
| CSc1ccc(OP(=O)(Oc2ccc(SC)cc2)C(NC(=O)[C@@H]2CCCN2C(=O)CNC(=O)OCc2ccccc2)C(C)C)cc1 (mixture of isomers) | – | – | – | – | – | < 50 | 200 | 1200 | 39000 | – | – | – | – | – | – |
| CC(C)[C@H](NC(=O)OC(C)(C)C)C(=O)N1CCC[C@H]1C(=O)NC(C)P(=O)(Oc1ccc(C(C)(C)C)cc1)Oc1ccc(C(C)(C)C)cc1 (mixture of isomers) | – | – | – | – | – | – | < 50 | < 50 | < 50 | – | – | – | – | – | < 5 |
| CSc1ccc(OP(=O)(Oc2ccc(SC)cc2)C(NC(=O)[C@@H]2CCCN2C(=O)[C@@H](NC(=O)OCc2ccccc2)C(C)C)C(C)C)cc1 (mixture of isomers) | – | – | – | – | – | < 50 | 4400 | 6200 | 231000 | – | – | – | – | – | – |
| CSc1ccc(OP(=O)(Oc2ccc(SC)cc2)C(NC(=O)[C@@H]2CCCN2C(=O)[C@H](CC(C)C)NC(=O)OC(C)(C)C)C(C)C)cc1 (mixture of isomers) | – | – | – | – | – | < 50 | 150 | 7000 | 128000 | – | – | – | – | – | – |
| CC(C)C(NC(=O)[C@@H]1CCCN1C(=O)[C@@H](NC(=O)OC(C)(C)C)C(C)C)P(=O)(Oc1ccc(Cl)cc1)Oc1ccc(Cl)cc1 (mixture of isomers) | – | – | – | – | – | < 50 | 250 | 5000 | 92100 | – | – | – | – | – | – |
| CCC(NC(=O)[C@@H]1CCCN1C(=O)[C@@H](NC(=O)OC(C)(C)C)C(C)C)P(=O)(Oc1ccc(C)c(C)c1)Oc1ccc(C)c(C)c1 (mixture of isomers) | – | – | – | – | – | < 50 | < 50 | 1250 | 460 | – | – | – | – | – | – |
| CC(C)C(NC(=O)[C@@H]1CCCN1C(=O)[C@@H](NC(=O)OC(C)(C)C)C(C)C)P(=O)(Oc1ccccc1)Oc1ccccc1 (mixture of isomers) | – | 2 | – | – | – | < 50 | < 50 | 22800 | 46100 | – | – | – | – | – | – |
| CSc1ccc(OP(=O)(Oc2ccc(SC)cc2)C(NC(=O)[C@@H]2CCCN2C(=O)[C@H](COC(C)(C)C)NC(=O)OCc2ccccc2)C(C)C)cc1 (mixture of isomers) | – | – | – | – | – | < 50 | 500 | 4300 | 162000 | – | – | – | – | – | – |
